HTR1E agonist: 5-HT1E (human) receptor agonism; 65,000 tested, 0.69% active; CHO 5-HT1E Ga15 NFAT-bla reporter, FRET; 0% DMSO wells, 100% control agonist wells; AID 574; activation, % at 6 µM; P28566;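 active means activation above a set limit, the screen-wide mean activation plus 3 SD, cut at about 8.5% in these data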;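 further: 100% = positive control agonist at 1 µM giving full maximal response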
S1P3 ag: activates the human S1P3 receptor | 60,000 tested, 0.1% active | Q99500 | S1P3 NFAT-BLA reporter cells, agonism, FRET ratio; relative to 1 µM S1P, basal subtracted | AID 373 | activation, % at 4.5 µM;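 active means activation above the screen-wide mean plus 3 SD, cut at about 4.5% in these data, passing the limit was not always enough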
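material = human S1P3 NFAT-BLA reporter CHO cells | schedule = 4 h compound at 37 °C, 2 h substrate at RT | measured by = fluorescent BLA substrate, ex 405 nm, em 460/535 nm ratio | controls = 1 µM S1P reference | replication = primary once, confirmation triplicate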
5HT1E antag: antagonists of human 5-HT1E serotonin receptor; P28566; CHO 5-HT1E Ga15 NFAT-bla reporter, FRET, antagonist; inhibition, % at 6 µM; 65,000 tested, 0.99% active; AID 571;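 active means inhibition above a set limit, the mean inhibition across every tested compound plus 3 SD, cut at about 29% in these data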;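 further: signal is the 460 over 535 nm emission ratio of beta-lactamase substrate; 0% = agonist plus DMSO wells and 100% = wells without agonist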
5-HT1A blocker: antagonists of human 5-HT1a serotonin receptor | 62,000 tested, 0.68% active | CHO 5-HT1a Ga15 NFAT-bla reporter, antagonist mode | AID 612 | P08908 | inhibition, % at 10 µM;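 active means inhibition above the mean of all tested compounds plus 3 SD, cut at about 43% in these data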;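 further: receptor stimulated by 5-CT agonist at 100 nM near EC80; beta-lactamase reporter measured by ratiometric fluorescence of a cleavable substrate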
Target sequence (P08908 whole entry, looked up): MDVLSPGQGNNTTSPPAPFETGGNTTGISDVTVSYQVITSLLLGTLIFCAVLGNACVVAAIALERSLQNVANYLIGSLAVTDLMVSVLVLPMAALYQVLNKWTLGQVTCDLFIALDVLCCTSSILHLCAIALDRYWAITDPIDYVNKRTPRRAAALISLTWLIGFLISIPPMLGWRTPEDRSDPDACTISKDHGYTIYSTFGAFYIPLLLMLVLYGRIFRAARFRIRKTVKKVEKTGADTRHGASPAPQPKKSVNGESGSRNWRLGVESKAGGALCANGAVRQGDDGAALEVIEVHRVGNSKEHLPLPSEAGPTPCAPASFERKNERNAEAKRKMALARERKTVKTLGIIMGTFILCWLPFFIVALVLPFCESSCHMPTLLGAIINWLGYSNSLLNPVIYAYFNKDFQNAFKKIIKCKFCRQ
5HT1a ag: 5-HT1a (human) receptor agonism; AID 567; CHO 5-HT1a Ga15 NFAT-bla reporter, FRET ratio; 0% basal, 100% maximal reference agonist; 65,000 tested, 0.56% active; activation, % at 10 µM;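 active means activation above the screen-wide mean activation plus 3 SD, cut at about 19% in these data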;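 further: 0% = DMSO wells and 100% = 5-CT at EC100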
An asterisk follows results filed as active; · = no result shown. Rows were chosen to be rich in hits. Some 2.6% of all compounds tested hit in one or more screens of this group.

SMILES	HTR1E agonist	S1P3 ag	5HT1E antag	5-HT1A blocker	5HT1a ag
Cc1ccc(C)c(S(=O)(=O)N2CCN(CC(=O)NC(=O)NCc3ccccc3)CC2)c1	1	-1	1	0	1
CNc1nc(SCc2ccccc2)nc(N2CCOCC2)n1	0	0	33*	0	-7
Cn1c(SCC(=O)c2ccc3c(c2)OCO3)nnc1C1COc2ccccc2O1 (stereo not given)	0	0	-5	2	-4
CCC(=O)Nc1cccc(NC(=O)c2ccc3c(c2)OCCO3)c1	-1	-1	7	7	-3
CCOC(=O)CSc1nc(N)c(C(=O)Nc2ccc(N(C)C)cc2)s1	-1	-3	-4	·	0
COc1ccc(CNc2oc(COc3ccccc3)nc2C#N)cc1	0	·	15	29	-1
O=C(CCN1CCc2ccccc2CC1)c1ccc2c(c1)OCCO2	2	0	10	·	0
CCn1c(SCC(=O)Nc2cc(OC)ccc2OC)nnc1C1CCCCC1	1	0	14	11	0
Cc1[nH]nc2c1C(C(C)C)C(C#N)=C(N)O2 (stereo not given)	0	0	0	12	-6
Cc1cc(C)cc(OCC(=O)Nc2cccc(-c3nnc(-c4ccco4)o3)c2)c1	0	0	-9	-12	20*
O=C(c1coc(=O)c2ccccc12)N1CCN(Cc2ccccc2)CC1	0	-1	-14	-9	-2
O=C1N(CN2CCC3(CC2)OCCO3)c2ccccc2C12OCCCO2	0	0	0	-10	-3
Cc1ccccc1-c1nc(CN2CCC(C(=O)NCCCN3CCCC3)CC2)c(C)o1	17*	0	1	-11	-1
COC(=O)Nc1nc2ccc(C(=O)c3ccccc3)cc2[nH]1	1	-6	75*	·	-2
Cc1ccc(C2CC(C(F)(F)F)n3nc(C(=O)NCC4CCCO4)cc3N2)cc1 (stereo not given)	-1	-1	-1	-2	-2
COc1cccc(NC(=O)CSc2nc3n[nH]c(C)c3c(=N)n2-c2cccc(OC)c2)c1	1	0	33*	-11	2
N=c1sccn1CC(=O)Nc1cccc(Oc2ccccc2)c1	0	-1	11	46*	-5
N=c1n(CCN2CCCCC2)c2ccccc2n1CC(O)c1cccc(Br)c1 (stereo not given)	0	-1	-1	54*	-5
CC1CCOC2(O1)C(=O)N(CN1CCN(c3ccccc3F)CC1)c1ccccc12 (stereo not given)	14*	0	-8	-6	2
COc1cccc(CNc2nc3ccccc3n2CCN2CCCCC2)c1OC	1	-2	4	43*	-2
CSc1nc2c(c(=O)[nH]1)C(c1ccncc1)C(C(=O)OC(C)C)=C(C)N2 (stereo not given)	0	·	-4	-11	-4
CC(C)[C@H](NC(=O)OC(C)(C)C)c1nnc(S(=O)(=O)Cc2c(F)cccc2Cl)o1	1	-1	67*	79*	5
CCCn1c(C)cc(C(=O)COc2ncnc3sccc23)c1C	0	0	-10	-2	-3
CCOc1cc2[nH]c(=O)n(CC3CCC(C(=O)NC(C)CC)CC3)c(=O)c2cc1OCC (stereo not given)	0	0	3	-5	-1
Cn1c(C(=O)NCCCN2CCN(c3ccccc3F)CC2)cc2c(=O)[nH]c3ccccc3c21	25*	-1	4	75*	18
SMILES	HTR1E agonist	S1P3 ag	5HT1E antag	5-HT1A blocker	5HT1a ag
CN=Cc1sc2ccccc2c1O	1	-1	6	3	1
Cc1nc(COC(=O)c2ccc(S(=O)(=O)N3CCCC3)cc2)cs1	-1	-2	18	-1	-3
COc1cccc(-c2nn(C)c3sc(C(=O)NCc4ccccn4)cc23)c1	-1	-1	42*	20	-1
Cc1cccc(OCc2nc(C#N)c(NCc3ccc4c(c3)OCO4)o2)c1	0	·	6	43*	-1
O=C(NCCCN1CCN(c2cccc(Cl)c2)CC1)C1CCC(=O)N1Cc1ccccc1Cl (stereo not given)	14*	0	-5	37	7
Oc1c(CN2CCCCC2)cc(Br)c2cccnc12	1	-2	41*	47*	11
C=CCSc1nc(N)c(C#N)c(-c2ccccc2)c1C#N	-1	-2	41*	7	-1
CCN(CC)c1nc(N2CCOCC2)c(C#N)c2c1CN(C)CC2	52*	-2	5	·	2
COc1cccc(C(=O)Nc2cc(C)c3c(=O)oc4ccccc4c3n2)c1	-1	-1	2	-12	25*
Cc1c(C(=O)NCCc2ccccc2)oc2ccc(S(=O)(=O)N3CCOCC3)cc12	0	·	0	-4	1
C=CCn1c(=O)c2ccccc2n2c(SCc3nc(N)nc(Nc4ccccc4C)n3)nnc12	0	0	30*	-46	0
CC1=CC(C)(C)N(C(=O)c2ccc(F)cc2)c2cc3c(cc21)OCO3	-1	0	-4	43*	-5
Cc1noc(C)c1COc1cccc(C(=O)OCC(=O)N2CC(=O)Nc3ccccc32)c1	-1	-1	38*	32	-2
Cc1ccccc1-c1nc(CN2CCC(C(=O)NCCCN3CCOCC3)CC2)c(C)o1	0	0	5	0	2
COc1cccc(C(=O)Nc2ccc3nc(N4CCN(c5ncccn5)CC4)cc(C)c3c2)c1OC	1	·	30*	24	4
Cc1c(Cl)cccc1NC(=O)NC1CCCCC1	-1	-1	6	15	-1
CCC1CCCCN1c1nc2c(c(=O)n(C)c(=O)n2C)n1CCSc1nc2ccccc2o1 (stereo not given)	0	-1	-1	-7	-1
CN(C)S(=O)(=O)c1ccc(S(=O)(=O)N(Cc2ccco2)Cc2ccccc2Cl)cc1	-1	-2	32*	22	-2
CCCn1c(NC(=O)c2cccc(S(=O)(=O)N3CCCC3)c2)nc2ccccc21	1	-1	20	50*	-2
COC(=O)c1ccc(OC(=O)C2CC(=O)N(c3ccc(C)cc3C)C2)cc1 (stereo not given)	0	-1	11	2	-1
COc1ccc(N(CC(=O)NC2CCCC2)C(=O)Cn2nnc(-c3ccc(C)cc3)n2)cc1OC	54*	-1	6	6	-1
O=C(CN1C(=O)NC2NC(=O)NC21)NC1CCCCC1 (stereo not given)	0	0	2	-14	-1
CCc1nnc(NC(=O)CCN2C(=O)c3ccccc3C2=O)s1	16*	-1	-6	4	3
COC(=O)c1ccc(C(=O)OC)c(NC(=O)c2ocnc2C)c1	-1	·	5	2	0
